Measurements taken from ChEMBL document CHEMBL1128425, “5-Methyl-1-(3-pyridylcarbamoyl)-1,2,3,5-tetrahydropyrrolo[2,3-f]indole: a novel 5-HT2C/5-HT2B receptor antagonist with improved affinity, selectivity, and oral activity” (J Med Chem, 1995).

How the values were obtained:
Histamine H1 receptor = Histamine H1 receptor (Cavia porcellus, UniProt P31389); test: Binding affinity against guinea pig H1 receptor
[1] = biological target: T1, 5-hydroxytryptamine receptor 1A (Rattus norvegicus, UniProt P19327); test: Binding affinity against rat 5-hydroxytryptamine 1A receptor
T1 sequence (P19327 whole entry): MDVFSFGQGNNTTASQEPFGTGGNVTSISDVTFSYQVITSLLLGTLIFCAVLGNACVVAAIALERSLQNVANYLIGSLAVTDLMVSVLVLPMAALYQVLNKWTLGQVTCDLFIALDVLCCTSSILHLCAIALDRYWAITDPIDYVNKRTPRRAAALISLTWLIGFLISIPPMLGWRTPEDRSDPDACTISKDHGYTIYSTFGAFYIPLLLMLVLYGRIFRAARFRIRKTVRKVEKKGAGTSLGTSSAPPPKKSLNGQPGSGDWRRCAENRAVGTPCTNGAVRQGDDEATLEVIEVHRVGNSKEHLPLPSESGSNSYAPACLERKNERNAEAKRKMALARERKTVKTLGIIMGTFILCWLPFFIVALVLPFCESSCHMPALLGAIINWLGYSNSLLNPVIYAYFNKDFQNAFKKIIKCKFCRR

[2] = biological target: T2, Adrenergic receptor alpha-1 (Rattus norvegicus, UniProt P15823+P23944+P43140); test: Binding affinity against rat Alpha-1 adrenergic receptor; assay type: protein assay
T2 sequence (P15823 whole entry): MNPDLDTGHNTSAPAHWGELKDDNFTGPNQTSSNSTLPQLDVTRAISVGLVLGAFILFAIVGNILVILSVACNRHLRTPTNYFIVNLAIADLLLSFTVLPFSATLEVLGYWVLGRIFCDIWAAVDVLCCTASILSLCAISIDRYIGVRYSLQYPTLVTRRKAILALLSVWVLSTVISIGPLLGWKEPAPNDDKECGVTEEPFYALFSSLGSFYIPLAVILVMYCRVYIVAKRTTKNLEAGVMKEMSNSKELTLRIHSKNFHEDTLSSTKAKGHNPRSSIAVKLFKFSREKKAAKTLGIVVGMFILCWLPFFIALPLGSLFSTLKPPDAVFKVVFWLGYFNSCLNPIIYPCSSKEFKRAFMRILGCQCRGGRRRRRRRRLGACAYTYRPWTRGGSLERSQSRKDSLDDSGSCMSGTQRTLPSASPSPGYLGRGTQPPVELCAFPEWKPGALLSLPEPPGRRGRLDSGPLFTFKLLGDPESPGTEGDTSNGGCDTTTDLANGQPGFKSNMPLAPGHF
T2 sequence (P23944 whole entry): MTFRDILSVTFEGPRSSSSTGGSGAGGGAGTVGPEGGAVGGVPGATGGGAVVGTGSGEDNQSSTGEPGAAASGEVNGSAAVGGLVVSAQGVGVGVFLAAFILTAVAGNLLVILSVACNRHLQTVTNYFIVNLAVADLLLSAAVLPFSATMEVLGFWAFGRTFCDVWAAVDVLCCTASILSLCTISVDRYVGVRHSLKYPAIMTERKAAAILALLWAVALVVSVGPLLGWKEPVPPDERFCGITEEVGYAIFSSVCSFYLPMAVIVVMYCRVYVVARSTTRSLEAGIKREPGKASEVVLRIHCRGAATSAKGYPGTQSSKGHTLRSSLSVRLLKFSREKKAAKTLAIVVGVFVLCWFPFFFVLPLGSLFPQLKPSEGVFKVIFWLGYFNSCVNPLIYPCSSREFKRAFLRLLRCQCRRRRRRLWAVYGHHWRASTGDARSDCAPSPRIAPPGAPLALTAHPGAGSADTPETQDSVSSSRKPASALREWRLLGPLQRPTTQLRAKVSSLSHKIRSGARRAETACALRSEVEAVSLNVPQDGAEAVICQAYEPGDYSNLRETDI
T2 sequence (P43140 whole entry): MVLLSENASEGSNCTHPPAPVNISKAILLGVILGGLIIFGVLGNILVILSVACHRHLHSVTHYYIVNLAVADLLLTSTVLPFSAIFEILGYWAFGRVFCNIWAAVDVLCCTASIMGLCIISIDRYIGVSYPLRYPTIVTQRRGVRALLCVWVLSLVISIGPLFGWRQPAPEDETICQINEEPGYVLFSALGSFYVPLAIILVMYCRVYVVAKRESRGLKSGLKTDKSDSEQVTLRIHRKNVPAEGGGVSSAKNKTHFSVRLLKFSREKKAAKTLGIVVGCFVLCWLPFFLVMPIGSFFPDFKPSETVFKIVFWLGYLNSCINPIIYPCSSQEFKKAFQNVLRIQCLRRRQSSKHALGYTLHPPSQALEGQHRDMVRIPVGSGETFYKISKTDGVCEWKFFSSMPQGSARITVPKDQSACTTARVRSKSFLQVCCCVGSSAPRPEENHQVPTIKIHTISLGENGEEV

[3] = biological target: 5-hydroxytryptamine receptor 1D (Cavia porcellus, UniProt Q60484); test: Binding affinity against guinea pig 5-hydroxytryptamine 1D receptor
[4] = biological target: 5-hydroxytryptamine receptor 2A (Homo sapiens, UniProt P28223); test: Binding affinity against human 5-hydroxytryptamine 2A receptor expressed in 293 cells using [3H]ketanserin; assay type: cell-based, HEK293
How it was run: (§1)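 Radioligand binding at cloned human receptors expressed in 293 cells: [³H]ketanserin for 5-HT2A, [³H]mesulergine for 5-HT2C. Values are means ± SEM of n ≥ 3 determinations.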

D(2) dopamine receptor = D(2) dopamine receptor (Homo sapiens, UniProt P14416); test: Binding affinity against human Dopamine receptor D2 expressed in CHO cells using [125I]iodosulpiride; assay type: cell-based
[5] = biological target: 5-hydroxytryptamine receptor 4 (Rattus norvegicus, UniProt Q62758); test: Binding affinity against rat 5-hydroxytryptamine 4 receptor
Rattus norvegicus = test: In vivo potency to block hypolocomotion response to m-CPP in rat after oral administration; assay type: functional; details: read-out: ID50 (the source's name)
[6] = biological target: 5-hydroxytryptamine receptor 1E (Homo sapiens, UniProt P28566); test: Binding affinity against human 5-hydroxytryptamine 1E receptor expressed in CHO cells; assay type: cell-based
How it was run: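 Displacement binding at cloned human 5-HT1E receptors expressed in CHO cells, using [³H]-5-HT as radioligand.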

D(3) dopamine receptor = D(3) dopamine receptor (Homo sapiens, UniProt P35462); test: Binding affinity human Dopamine receptor D3 expressed in CHO cells using [125I]iodosulpiride; assay type: cell-based
Adenosine receptor A1 = biological target: T3, Adenosine receptor A1 (Rattus norvegicus, UniProt P25099); test: Binding affinity against rat Adenosine A1 receptor
T3 sequence (P25099 whole entry): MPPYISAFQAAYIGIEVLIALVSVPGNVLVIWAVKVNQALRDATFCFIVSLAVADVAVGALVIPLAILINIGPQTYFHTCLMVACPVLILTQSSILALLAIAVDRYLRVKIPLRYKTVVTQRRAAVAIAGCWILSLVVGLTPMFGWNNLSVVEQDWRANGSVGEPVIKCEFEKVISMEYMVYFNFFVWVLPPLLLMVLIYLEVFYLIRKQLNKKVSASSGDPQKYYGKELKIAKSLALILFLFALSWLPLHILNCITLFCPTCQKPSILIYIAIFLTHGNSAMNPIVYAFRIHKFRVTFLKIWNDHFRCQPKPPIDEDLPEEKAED

[7] = biological target: T4, Serotonin 3 (5-HT3) receptor (Rattus norvegicus, UniProt P35563+Q9JJ16); test: Binding affinity against rat 5-hydroxytryptamine 3 receptor; assay type: protein-complex assay
T4 sequence (P35563 whole entry): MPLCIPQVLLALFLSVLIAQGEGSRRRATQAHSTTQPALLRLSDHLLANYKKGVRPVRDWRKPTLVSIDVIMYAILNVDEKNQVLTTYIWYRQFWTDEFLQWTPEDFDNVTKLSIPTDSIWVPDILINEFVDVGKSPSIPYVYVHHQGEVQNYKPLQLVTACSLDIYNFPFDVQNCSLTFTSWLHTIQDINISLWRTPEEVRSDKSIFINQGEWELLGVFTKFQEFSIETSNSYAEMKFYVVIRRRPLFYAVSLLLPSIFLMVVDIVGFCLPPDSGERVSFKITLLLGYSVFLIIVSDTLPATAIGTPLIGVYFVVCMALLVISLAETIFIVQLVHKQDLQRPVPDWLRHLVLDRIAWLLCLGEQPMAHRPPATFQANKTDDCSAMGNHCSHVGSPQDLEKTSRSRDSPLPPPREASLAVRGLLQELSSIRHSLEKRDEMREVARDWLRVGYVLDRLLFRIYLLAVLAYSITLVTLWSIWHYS
T4 sequence (Q9JJ16 whole entry): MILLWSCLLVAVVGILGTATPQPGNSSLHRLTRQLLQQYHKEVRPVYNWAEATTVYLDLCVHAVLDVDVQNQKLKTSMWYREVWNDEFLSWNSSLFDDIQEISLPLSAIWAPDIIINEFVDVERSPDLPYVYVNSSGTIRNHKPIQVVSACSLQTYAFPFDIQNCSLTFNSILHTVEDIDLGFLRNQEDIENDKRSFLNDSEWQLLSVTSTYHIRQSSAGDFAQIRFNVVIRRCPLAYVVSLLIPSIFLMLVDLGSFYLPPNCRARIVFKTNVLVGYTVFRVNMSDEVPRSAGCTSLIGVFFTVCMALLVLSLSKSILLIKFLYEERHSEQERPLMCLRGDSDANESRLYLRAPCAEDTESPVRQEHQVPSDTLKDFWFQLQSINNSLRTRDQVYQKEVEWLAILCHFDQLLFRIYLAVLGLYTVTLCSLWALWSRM

[8] = biological target: 5-hydroxytryptamine receptor 2B (Rattus norvegicus, UniProt P30994); test: Inhibitory potency against rat stomach fundus 5-hydroxytryptamine 2B receptor; assay type: tissue-based; details: read-out: pA2 (converted)
How it was run: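 Functional antagonism in isolated rat stomach fundus, with contraction evoked by 5-HT as the agonist. Values are means ± SEM of n ≥ 3 determinations.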

[9] = biological target: T5, 5-hydroxytryptamine receptor 2C (Homo sapiens, UniProt P28335); test: (§2) Binding affinity against human 5-hydroxytryptamine 2C receptor expressed in 293 cells using [3H]mesulergine; assay type: cell-based, HEK293; how it was run: as §1
T5 sequence (P28335 whole entry): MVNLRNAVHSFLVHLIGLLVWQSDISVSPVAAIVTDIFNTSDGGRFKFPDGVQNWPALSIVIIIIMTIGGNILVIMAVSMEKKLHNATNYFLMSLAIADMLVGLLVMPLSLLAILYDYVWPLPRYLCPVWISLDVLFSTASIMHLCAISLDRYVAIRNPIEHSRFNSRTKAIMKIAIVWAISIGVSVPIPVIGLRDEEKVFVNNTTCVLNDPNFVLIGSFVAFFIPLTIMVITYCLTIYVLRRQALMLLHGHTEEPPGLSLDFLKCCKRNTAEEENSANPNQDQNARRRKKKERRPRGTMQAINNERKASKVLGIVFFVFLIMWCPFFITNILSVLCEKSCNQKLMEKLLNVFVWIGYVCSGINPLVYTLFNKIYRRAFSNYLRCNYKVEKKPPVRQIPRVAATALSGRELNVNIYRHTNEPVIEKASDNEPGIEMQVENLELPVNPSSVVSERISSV

[10] = biological target: T5, 5-hydroxytryptamine receptor 2C; test: as §2; assay type: cell-based, HEK293; remark: listed apart in the source
How it was run: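 Radioligand binding to cloned human receptor in 293 cells with [3H]mesulergine; values are means ± SEM of at least 3 determinations.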

5-hydroxytryptamine receptor 2B, sequence (P30994 whole entry): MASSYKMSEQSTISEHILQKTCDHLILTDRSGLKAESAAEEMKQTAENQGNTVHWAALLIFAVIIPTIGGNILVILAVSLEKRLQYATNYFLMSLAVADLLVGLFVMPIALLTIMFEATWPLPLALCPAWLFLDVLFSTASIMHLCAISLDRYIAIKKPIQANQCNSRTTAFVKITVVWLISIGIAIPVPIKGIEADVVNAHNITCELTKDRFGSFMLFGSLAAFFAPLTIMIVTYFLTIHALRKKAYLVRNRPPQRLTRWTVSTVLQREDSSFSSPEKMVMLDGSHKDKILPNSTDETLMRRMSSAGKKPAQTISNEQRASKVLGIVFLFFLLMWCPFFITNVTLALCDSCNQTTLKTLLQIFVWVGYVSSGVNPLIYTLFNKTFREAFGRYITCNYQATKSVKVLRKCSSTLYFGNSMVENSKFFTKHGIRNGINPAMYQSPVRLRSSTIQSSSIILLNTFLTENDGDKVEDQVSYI
5-hydroxytryptamine receptor 2A, sequence (P28223 whole entry): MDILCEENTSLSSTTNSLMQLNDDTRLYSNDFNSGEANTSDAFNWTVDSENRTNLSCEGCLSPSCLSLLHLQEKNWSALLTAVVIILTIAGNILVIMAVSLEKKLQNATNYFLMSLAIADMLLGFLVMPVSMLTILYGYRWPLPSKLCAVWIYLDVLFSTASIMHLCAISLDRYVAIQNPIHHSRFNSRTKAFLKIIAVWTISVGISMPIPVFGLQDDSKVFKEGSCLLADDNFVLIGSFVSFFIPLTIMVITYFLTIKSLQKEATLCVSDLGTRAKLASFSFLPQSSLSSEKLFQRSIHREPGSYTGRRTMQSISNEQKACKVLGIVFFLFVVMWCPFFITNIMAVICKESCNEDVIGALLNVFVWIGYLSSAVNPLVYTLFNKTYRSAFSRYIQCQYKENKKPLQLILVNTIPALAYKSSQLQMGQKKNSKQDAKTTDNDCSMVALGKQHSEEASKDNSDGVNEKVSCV
5-hydroxytryptamine receptor 4, sequence (Q62758 whole entry): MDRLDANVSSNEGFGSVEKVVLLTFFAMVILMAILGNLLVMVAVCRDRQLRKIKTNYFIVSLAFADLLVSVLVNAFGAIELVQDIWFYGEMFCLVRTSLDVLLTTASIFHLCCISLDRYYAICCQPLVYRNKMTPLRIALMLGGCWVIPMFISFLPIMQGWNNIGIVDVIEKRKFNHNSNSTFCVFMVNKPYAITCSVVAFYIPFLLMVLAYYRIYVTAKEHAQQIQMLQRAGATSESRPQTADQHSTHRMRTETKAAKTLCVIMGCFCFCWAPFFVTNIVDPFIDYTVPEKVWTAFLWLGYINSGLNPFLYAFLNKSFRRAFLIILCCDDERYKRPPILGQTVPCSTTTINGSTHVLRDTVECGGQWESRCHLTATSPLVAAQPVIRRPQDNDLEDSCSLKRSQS
5-hydroxytryptamine receptor 1E, sequence (P28566 whole entry): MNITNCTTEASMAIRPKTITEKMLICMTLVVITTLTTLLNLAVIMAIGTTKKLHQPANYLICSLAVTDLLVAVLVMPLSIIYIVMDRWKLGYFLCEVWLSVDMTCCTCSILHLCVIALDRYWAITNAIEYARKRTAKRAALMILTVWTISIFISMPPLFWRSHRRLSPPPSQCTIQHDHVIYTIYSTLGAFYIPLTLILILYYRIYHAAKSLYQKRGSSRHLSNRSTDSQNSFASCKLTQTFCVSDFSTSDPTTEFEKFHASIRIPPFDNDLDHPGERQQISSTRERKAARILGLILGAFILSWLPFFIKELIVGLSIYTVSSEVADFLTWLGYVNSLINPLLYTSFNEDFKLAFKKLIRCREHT
D(2) dopamine receptor, sequence (P14416 whole entry): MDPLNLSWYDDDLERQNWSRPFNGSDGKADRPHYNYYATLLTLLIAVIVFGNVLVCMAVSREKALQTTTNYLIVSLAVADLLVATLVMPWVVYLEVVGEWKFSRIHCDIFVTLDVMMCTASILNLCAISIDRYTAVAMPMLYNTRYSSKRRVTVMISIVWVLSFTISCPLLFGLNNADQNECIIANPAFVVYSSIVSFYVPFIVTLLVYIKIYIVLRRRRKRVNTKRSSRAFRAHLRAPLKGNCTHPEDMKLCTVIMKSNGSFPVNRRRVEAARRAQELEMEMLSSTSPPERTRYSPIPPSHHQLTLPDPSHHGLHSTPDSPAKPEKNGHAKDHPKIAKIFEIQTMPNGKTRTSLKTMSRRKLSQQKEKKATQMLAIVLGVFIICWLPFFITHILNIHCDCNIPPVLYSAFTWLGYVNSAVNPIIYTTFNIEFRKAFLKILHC
Histamine H1 receptor, sequence (P31389 whole entry): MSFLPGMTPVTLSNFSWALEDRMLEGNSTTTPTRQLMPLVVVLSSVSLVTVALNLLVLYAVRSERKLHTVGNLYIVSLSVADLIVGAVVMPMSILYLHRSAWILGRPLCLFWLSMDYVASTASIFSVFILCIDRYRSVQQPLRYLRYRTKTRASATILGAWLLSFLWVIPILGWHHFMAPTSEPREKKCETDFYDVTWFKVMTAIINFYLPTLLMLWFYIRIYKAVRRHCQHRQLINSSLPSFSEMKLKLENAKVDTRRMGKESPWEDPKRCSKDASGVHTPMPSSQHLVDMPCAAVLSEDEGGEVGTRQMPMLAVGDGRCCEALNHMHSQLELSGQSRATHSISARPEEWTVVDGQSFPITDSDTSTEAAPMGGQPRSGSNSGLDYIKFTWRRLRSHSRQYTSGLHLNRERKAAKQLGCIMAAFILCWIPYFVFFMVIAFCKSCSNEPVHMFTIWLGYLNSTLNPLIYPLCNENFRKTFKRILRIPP
D(3) dopamine receptor, sequence (P35462 whole entry): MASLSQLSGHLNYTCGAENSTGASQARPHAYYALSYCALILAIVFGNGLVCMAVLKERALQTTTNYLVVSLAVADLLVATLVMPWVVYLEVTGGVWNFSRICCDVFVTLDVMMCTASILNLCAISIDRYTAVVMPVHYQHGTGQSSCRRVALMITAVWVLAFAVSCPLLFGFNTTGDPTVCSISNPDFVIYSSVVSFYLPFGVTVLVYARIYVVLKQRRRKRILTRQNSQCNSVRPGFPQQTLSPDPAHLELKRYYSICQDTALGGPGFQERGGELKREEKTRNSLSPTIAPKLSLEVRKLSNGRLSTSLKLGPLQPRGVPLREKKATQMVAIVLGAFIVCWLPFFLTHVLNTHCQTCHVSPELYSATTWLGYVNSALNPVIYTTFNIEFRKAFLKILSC
5-hydroxytryptamine receptor 1D, sequence (Q60484 whole entry): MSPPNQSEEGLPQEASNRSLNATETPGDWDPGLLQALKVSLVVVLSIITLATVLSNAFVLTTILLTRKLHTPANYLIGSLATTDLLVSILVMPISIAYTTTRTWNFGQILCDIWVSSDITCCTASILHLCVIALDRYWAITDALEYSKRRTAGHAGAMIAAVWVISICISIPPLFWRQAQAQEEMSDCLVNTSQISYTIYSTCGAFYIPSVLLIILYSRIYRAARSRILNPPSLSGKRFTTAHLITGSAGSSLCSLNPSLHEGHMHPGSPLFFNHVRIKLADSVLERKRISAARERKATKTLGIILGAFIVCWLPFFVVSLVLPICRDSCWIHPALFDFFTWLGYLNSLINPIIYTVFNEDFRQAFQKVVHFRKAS

| Ki [4] | Kb [8] | Ki [9] | SMILES | ED50 (Rattus norvegicus) | also measured |
| --- | --- | --- | --- | --- | --- |
| 1620 nM | 3.31 nM |  | Cn1ccc2cc3c(cc21)CCN3C(=O)Nc1cccnc1 | 5.5 mg/kg | Ki (Histamine H1 receptor): > 10000 nM; Ki [1]: > 10000 nM; Log Ki [2]: > -5; Ki [3]: > 1000 nM; Ki (D(2) dopamine receptor): > 10000 nM; Ki [5]: 5010 nM; Ki [6]: > 5010 nM; Ki (D(3) dopamine receptor): > 10000 nM; Ki (Adenosine receptor A1): > 50100 nM; Ki [7]: > 10000 nM |
|  | 39.8 nM |  | Cl.Cn1ccc2cc(NC(=O)Nc3cccnc3)ccc21 | 19.2 mg/kg | Ki [10]: 138 nM |

More lines, now with the values behind:

| SMILES | Ki [4] | Kb [8] | Ki [9] | ED50 (Rattus norvegicus) | also measured |
| --- | --- | --- | --- | --- | --- |
| Cn1ccc2c3c(ccc21)N(C(=O)Nc1cccnc1)CC3 | 2880 nM | 17.8 nM | 66.1 nM |  |  |
| Cn1ccc2cc3c(cc21)CCCN3C(=O)Nc1cccnc1 | > 6310 nM | 53.7 nM | 4070 nM |  |  |
| Cn1ccc2c3c(ccc21)N(C(=O)Nc1cccnc1)CCC3 | > 6310 nM | 60.3 nM | > 6310 nM |  |  |
